Results reported in ChEMBL document CHEMBL1165940, “Design, synthesis and biological evaluation of a novel series of anthrapyrazoles linked with netropsin-like oligopyrrole carboxamides as anticancer agents” (Bioorg Med Chem, 2010).

Assays:
K562 [1] = experiment: Cytotoxicity against human K562 cells after 72 hrs by MTS assay; type: functional, cell-based; details: K562, 72 h
Procedure, shortened: (§1)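 Suspension cultures in αMEM with 10% fetal calf serum: parental K562 and the etoposide-resistant sub-line K/VP.5, which has reduced topoisomerase IIα. Drugs freshly dissolved in DMSO (final ≤1.9% v/v) and given for 72 h, then MTS reduction read by absorbance. IC50 from triplicate data fitted to a four-parameter logistic equation. Resistance factor is IC50 in K/VP.5 divided by IC50 in K562.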

[2] = target: DNA topoisomerase 2-alpha (Homo sapiens) (UniProt P11388); experiment: Inhibition of human recombinant topoisomerase 2 alpha-mediated Crithidia fasciculate kDNA decatenation at 20 uM relative to control
DNA topoisomerase 2-alpha (Homo sapiens), sequence (P11388 whole entry): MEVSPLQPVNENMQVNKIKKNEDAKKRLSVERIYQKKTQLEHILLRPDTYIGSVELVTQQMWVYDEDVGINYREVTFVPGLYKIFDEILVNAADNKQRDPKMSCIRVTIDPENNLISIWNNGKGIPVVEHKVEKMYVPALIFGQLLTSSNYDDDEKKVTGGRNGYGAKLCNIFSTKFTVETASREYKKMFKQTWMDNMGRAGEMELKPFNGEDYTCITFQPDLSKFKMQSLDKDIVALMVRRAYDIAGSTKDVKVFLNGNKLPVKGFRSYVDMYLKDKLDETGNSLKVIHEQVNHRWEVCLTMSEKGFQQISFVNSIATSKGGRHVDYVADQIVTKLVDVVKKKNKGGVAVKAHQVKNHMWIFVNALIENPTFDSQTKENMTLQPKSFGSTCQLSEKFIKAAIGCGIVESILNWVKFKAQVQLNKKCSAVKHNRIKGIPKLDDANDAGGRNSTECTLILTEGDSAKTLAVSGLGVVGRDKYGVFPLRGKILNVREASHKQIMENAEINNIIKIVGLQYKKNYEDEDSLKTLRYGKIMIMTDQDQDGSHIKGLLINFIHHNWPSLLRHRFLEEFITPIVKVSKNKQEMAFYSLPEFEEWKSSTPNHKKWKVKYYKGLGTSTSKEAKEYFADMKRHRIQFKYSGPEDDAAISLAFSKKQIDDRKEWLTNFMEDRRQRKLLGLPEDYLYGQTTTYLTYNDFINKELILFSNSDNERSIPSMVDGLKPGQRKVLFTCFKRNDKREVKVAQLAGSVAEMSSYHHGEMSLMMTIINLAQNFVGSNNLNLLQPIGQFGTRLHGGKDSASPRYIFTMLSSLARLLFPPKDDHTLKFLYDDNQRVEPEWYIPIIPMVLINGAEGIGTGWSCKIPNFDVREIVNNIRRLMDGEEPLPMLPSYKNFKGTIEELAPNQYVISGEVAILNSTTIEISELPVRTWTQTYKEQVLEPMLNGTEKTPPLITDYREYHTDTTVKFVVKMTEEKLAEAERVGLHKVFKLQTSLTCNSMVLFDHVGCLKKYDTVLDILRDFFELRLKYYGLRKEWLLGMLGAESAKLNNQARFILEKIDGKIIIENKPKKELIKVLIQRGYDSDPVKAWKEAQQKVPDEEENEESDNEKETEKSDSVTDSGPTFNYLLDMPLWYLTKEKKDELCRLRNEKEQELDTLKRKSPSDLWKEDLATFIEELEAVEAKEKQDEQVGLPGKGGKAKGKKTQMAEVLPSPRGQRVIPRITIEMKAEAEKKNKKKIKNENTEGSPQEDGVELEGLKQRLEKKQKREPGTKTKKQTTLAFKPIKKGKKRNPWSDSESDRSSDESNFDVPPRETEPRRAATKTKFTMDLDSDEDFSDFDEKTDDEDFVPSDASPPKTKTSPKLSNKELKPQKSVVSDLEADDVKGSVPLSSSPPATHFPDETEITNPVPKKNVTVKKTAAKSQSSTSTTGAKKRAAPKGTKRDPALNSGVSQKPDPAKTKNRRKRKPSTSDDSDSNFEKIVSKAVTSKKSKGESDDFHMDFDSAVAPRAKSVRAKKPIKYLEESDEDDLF
Procedure, shortened: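 Topoisomerase IIα decatenation of kDNA with 20 µM compound, analysed by gel electrophoresis. Fully decatenated open circular DNA band quantified by densitometry. Inhibition calculated as 100 minus percentage relative integrated band intensity. Etoposide included as a control.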

[3] = target: T1, DNA topoisomerase 1 (Homo sapiens) (UniProt P11387); experiment: Inhibition of topoisomerase 1-mediated relaxation of supercoiled pBR322 DNA at 20 uM after 20 mins using ethidium bromide staining by electrophoresis relative to control
T1 sequence (whole entry): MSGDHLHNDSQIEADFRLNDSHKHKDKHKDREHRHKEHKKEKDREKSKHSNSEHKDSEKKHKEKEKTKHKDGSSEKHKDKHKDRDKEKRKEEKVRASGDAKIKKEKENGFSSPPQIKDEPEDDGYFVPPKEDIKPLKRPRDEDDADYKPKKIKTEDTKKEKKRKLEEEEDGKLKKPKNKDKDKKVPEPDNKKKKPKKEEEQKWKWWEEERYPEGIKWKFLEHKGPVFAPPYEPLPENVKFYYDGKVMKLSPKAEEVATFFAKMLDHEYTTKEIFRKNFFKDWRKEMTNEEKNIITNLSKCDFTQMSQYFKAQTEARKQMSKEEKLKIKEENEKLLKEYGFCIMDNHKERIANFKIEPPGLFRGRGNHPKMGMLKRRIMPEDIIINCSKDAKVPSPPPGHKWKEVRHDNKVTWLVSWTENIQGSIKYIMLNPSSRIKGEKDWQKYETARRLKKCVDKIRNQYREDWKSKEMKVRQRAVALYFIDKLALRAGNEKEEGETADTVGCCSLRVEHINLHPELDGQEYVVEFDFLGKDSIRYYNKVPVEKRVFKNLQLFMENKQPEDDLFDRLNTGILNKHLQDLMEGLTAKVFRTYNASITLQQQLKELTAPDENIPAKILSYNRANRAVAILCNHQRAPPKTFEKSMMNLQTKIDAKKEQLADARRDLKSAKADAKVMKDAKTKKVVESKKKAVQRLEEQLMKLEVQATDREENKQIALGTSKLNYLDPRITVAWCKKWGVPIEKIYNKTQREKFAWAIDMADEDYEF
Procedure, shortened: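 Nuclear extract (50 ng) used as the topoisomerase I source with 60 ng supercoiled pBR322 and 20 µM drug, 20 min at 37 °C. Reaction stopped with 0.05% SDS, then electrophoresis run without ethidium bromide and gel stained afterwards. Supercoiled band quantified by densitometry relative to DNA alone without enzyme (100%). Camptothecin at 50 µM was the positive control.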

[4] = target: DNA topoisomerase 2-alpha (Homo sapiens) (UniProt P11388); experiment: Inhibition of human recombinant topoisomerase 2 alpha assessed as stabilization of enzyme-PBR322 DNA complex at 100 uM relative to control
Procedure, shortened: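 Closed circular pBR322 DNA with topoisomerase IIα and 100 µM compound at 37 °C; components mixed on ice before drug addition. Complexes trapped with SDS and products separated by gel electrophoresis containing ethidium bromide. Linear DNA bands quantified by densitometry relative to the band from 100 µM etoposide, set to 100%.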

K562 [5] = experiment: Resistant factor, ratio of IC50 human K/VP.5 cells to IC50 for human K562 cells; type: functional; procedure, shortened: as §1
[6] = Cytotoxicity against human K/VP.5 cells after 72 hrs by MTS assay; type: functional, cell-based; details: K/VP.5, 72 h
Procedure, shortened: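 Suspension cultures in αMEM with 10% fetal calf serum: parental K562 and the etoposide-resistant sub-line K/VP.5, which has reduced topoisomerase IIα. IC50 from triplicate data fitted to a four-parameter logistic equation. Resistance factor is IC50 in K/VP.5 divided by IC50 in K562.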

Calf thymus DNA = experiment: Binding affinity to calf thymus DNA assessed as increase in melting temperature at 1 uM by spectrophotometer analysis; type: nucleic-acid assay; details: Bos taurus
[7] = Chemical stability in DMSO-d6 assessed as decomposition after 24 hrs; type: physicochemical
DC3F = experiment: Cytotoxicity against hamster DC-3F cells; type: functional, cell-based; details: Cricetulus griseus

SMILES | IC50 (K562 [1]) [µM] | inhibition [2] [%] | inhibition [3] [%] | % cleavage [4] [%] | Ratio IC50 (K562 [5]) | IC50 [6] [µM] | ΔTm (Calf thymus DNA) [°C] | Stability [7] | IC50 (DC3F) [µM]
Cn1cc(NC(=O)c2cc(N)cn2C)cc1C(=O)NCCn1nc2c3c(cccc31)C(=O)c1c(Cl)cccc1-2 | 12.5 | 94 | 52 | 16 | 2.9 | 36.6 | 0.6 | – | –
Cn1cc(NC(=O)OC(C)(C)C)cc1C(=O)NCCn1nc2c3c(cccc31)C(=O)c1ccccc1-2 | 14.4 | 91 | 11 | 18 | 1.5 | 22 | 1.3 | Stable | –
O=C1c2ccccc2-c2nn(CCO)c3cccc1c23 | 11.9 | 60 | 66 | 24 | 0.9 | 10.2 | 0.9 | – | –
CN(C)CC(=O)Nc1cc(C(=O)Nc2cc(C(=O)NCCn3nc4c5c(cccc53)C(=O)c3ccccc3-4)n(C)c2)n(C)c1 | 0.13 | 91 | 23 | – | 1.1 | 0.14 | 4.3 | – | –
Cn1cc(NC(=O)c2cc(N)cn2C)cc1C(=O)NCCn1nc2c3c(cccc31)C(=O)c1ccccc1-2 | 4.1 | 91 | 49 | 6 | 1.5 | 6.4 | 2.7 | – | –
COc1cccc2c1C(=O)c1c(O)c3c(c(O)c1C2=O)C[C@@](O)(C(=O)CO)C[C@@H]3O[C@H]1C[C@H](N)[C@H](O)[C@H](C)O1 [DOXORUBICIN] | 0.033 | 30 | – | 0 | – | – | 8.4 | – | –
Cn1cc(NC(=O)OC(C)(C)C)cc1C(=O)NCCn1nc2c3c(cccc31)C(=O)c1c(Cl)cccc1-2 | 10.7 | 94 | 47 | 11 | 1 | 11 | 0.7 | Stable | –
NCCn1nc2c3c(cccc31)C(=O)c1c(Cl)cccc1-2 | 3.3 | 100 | 62 | 18 | 1 | 3.5 | 2.7 | – | –
Cn1cc(N)cc1C(=O)NCCn1nc2c3c(cccc31)C(=O)c1c(Cl)cccc1-2 | 9.9 | 91 | 14 | 29 | 1.2 | 11.4 | 0.8 | – | –
Cn1cc(N)cc1C(=O)NCCn1nc2c3c(cccc31)C(=O)c1ccccc1-2 | 12.7 | 94 | 10 | 26 | 1.7 | 21.9 | 1.8 | – | –
O=C1c2c(Cl)cccc2-c2nn(CCO)c3cccc1c23 | 14.3 | 56 | 70 | 14 | 0.8 | 12 | 0.3 | – | –
CN(C)CCNc1cccc2c1C(=O)c1cccc3c1c-2nn3CCNC(=O)c1cc(NC(=O)c2cc(NC(=O)CN(C)C)cn2C)cn1C | 0.21 | – | – | – | 3 | 0.63 | 5.3 | – | –
Cn1cc(NC(=O)c2cc(NC(=O)CNC(=N)N)cn2C)cc1C(=O)NCCC(=N)N [NETROPSIN] | > 50 | 39 | – | 0 | – | > 50 | 5.7 | – | 3200
CN(C)CC(=O)Nc1cc(C(=O)NCCn2nc3c4c(cccc42)C(=O)c2ccccc2-3)n(C)c1 | 2.7 | 94 | 16 | 18 | 1.4 | 3.9 | 1.6 | – | –
CN(C)CC(=O)Nc1cc(C(=O)NCCn2nc3c4c(cccc42)C(=O)c2c(Cl)cccc2-3)n(C)c1 | 3.5 | 97 | 21 | 22 | 1.5 | 5.3 | 0.6 | – | –
CN(C)CC(=O)Nc1cc(C(=O)Nc2cc(C(=O)NCCn3nc4c5c(cccc53)C(=O)c3c(Cl)cccc3-4)n(C)c2)n(C)c1 | 0.19 | 97 | 31 | – | 1.1 | 0.21 | 1.7 | – | –
Cn1cc(NC(=O)c2cc(NC(=O)OC(C)(C)C)cn2C)cc1C(=O)NCCn1nc2c3c(cccc31)C(=O)c1ccccc1-2 | 1 | 91 | 31 | 4 | 0.8 | 0.82 | 0.4 | – | –
Cn1cc(NC(=O)c2cc(NC(=O)OC(C)(C)C)cn2C)cc1C(=O)NCCn1nc2c3c(cccc31)C(=O)c1c(Cl)cccc1-2 | 2 | 97 | 47 | 24 | 0.7 | 1.4 | 1 | – | –
NCCn1nc2c3c(cccc31)C(=O)c1ccccc1-2 | 1.8 | 75 | 100 | 29 | 1.7 | 3.1 | 2.2 | – | –
